Test results as given in ChEMBL document CHEMBL1629438, “Selective peroxisome proliferator-activated receptor δ isosteric selenium agonists as potent anti-atherogenic agents in vivo” (Bioorg Med Chem Lett, 2010).
The source made the active and inactive calls. The rule behind the calls is not given here.

What was measured:
[1] = molecular target: T1, Peroxisome proliferator-activated receptor delta (Homo sapiens, UniProt Q03181); assay: Agonist activity at human PPAR-delta expressed in african green monkey CV-1 cells after 24 hrs by luciferase reporter gene assay; assay type: functional, cell-based
T1 sequence (Q03181 whole entry): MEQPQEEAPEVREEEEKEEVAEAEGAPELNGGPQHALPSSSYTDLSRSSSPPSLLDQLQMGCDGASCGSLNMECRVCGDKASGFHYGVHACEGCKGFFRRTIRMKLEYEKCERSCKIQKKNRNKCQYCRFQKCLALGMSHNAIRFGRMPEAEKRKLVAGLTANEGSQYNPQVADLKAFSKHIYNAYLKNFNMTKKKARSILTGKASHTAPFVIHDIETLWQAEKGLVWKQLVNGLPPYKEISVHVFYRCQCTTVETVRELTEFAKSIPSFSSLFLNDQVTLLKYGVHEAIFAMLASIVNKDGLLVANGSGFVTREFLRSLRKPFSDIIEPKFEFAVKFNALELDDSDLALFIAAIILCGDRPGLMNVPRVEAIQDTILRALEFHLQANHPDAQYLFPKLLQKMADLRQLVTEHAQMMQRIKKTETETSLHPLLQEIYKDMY
In short: (§1)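 Cell-based co-transfection reporter assay, with EC50 values derived for each PPAR subtype.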

[2] = molecular target: T2, Peroxisome proliferator-activated receptor gamma (Homo sapiens, UniProt P37231); assay: Agonist activity at human PPAR-gamma expressed in african green monkey CV-1 cells after 24 hrs by luciferase reporter gene assay; assay type: functional, cell-based
T2 sequence (P37231 whole entry): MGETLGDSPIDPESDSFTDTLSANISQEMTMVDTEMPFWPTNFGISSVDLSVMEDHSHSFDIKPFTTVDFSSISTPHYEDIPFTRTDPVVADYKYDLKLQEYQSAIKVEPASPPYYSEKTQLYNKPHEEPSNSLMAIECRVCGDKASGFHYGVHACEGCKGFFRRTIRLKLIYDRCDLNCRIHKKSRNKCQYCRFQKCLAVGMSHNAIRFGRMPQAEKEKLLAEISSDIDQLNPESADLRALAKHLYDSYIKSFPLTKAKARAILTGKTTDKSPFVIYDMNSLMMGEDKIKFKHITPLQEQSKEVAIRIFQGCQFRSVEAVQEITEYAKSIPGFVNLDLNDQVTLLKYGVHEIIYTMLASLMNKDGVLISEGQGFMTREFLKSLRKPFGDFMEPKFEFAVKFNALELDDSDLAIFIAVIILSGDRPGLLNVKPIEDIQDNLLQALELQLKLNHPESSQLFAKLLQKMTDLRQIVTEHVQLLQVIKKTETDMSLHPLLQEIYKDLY

[3] = molecular target: T3, Peroxisome proliferator-activated receptor alpha (Homo sapiens, UniProt Q07869); assay: Agonist activity at human PPAR-alpha expressed in african green monkey CV-1 cells after 24 hrs by luciferase reporter gene assay; assay type: functional, cell-based; in short: as §1
T3 sequence (Q07869 whole entry): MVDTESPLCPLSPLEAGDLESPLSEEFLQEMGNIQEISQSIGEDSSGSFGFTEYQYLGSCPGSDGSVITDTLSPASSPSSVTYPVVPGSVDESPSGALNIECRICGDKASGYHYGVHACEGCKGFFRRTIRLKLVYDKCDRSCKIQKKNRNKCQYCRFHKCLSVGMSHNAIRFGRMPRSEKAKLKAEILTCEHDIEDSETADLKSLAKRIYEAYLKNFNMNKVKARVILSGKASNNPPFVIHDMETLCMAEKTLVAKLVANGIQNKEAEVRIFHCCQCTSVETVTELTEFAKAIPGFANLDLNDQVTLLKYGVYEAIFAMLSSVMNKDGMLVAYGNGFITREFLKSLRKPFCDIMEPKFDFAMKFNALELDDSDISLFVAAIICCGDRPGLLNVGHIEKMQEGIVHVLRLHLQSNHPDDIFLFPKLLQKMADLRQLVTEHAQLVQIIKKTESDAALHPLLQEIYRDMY

[4] = test system: Mus musculus; assay: Antiatherogenic effect in HC/HF diet-fed apolipoprotein E-deficient C57BL/6J mouse assessed as decrease in IL-6 gene expression at 2 mg/kg/day for 4 weeks by quantitative RT-PCR; assay type: functional, organism-based
In short: (§2)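 Apoe-/- mice, eight weeks old, fed an atherogenic HC/HF diet (1.25% cholesterol, 21% fat) for 14 weeks. They received 2 mg/kg/day of test agent (n = 7) or vehicle (n = 6) over the final 4 weeks, then were compared with the vehicle group.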

[5] = molecular target: T4, Peroxisome proliferator-activated receptor delta (Mus musculus, UniProt P35396); assay: Agonist activity at mouse PPAR-delta expressed in african green monkey CV-1 cells after 24 hrs by luciferase reporter gene assay; assay type: functional, cell-based
T4 sequence (P35396 whole entry): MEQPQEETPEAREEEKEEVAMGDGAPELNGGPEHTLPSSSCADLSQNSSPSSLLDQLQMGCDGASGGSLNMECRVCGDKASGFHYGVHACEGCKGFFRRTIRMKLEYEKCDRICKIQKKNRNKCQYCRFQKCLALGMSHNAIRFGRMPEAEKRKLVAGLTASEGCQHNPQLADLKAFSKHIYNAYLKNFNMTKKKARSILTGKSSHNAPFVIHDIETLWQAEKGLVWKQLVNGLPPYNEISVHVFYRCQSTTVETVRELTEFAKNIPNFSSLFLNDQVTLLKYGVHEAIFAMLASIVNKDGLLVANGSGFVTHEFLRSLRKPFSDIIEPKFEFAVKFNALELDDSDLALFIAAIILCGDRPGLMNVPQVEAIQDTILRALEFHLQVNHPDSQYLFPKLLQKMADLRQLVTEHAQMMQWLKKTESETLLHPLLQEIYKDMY

[6] = test system: Mus musculus; assay: Effect on cholesterol homeostasis in HC/HF diet-fed apolipoprotein E-deficient C57BL/6J mouse assessed as effect on ICAM-1 gene expression at 2 mg/kg/day for 4 weeks by quantitative RT-PCR; assay type: functional, organism-based; in short: as §2
[7] = test system: Mus musculus; assay: Antiatherogenic effect in HC/HF diet-fed apolipoprotein E-deficient C57BL/6J mouse assessed as decrease in lesion fatty streak in aorta at 2 mg/kg/day for 4 weeks; assay type: functional; design: scale not given: the % may be the effect or the level left
In short: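 ApoE-/- mice were 8 weeks old at start. They were fed an HC/HF atherogenic diet (1.25% cholesterol, 21% fat) for 14 weeks and dosed at 2 mg/kg/day over the last 4 weeks (treated n = 7, vehicle n = 6). Mice were weighed weekly. Lesion fatty streak extent was scored throughout the aorta against vehicle.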

[8] = test system: Mus musculus; assay: Toxicity in apolipoprotein E-deficient C57BL/6J mouse assessed as weight loss at 6 mg/kg; assay type: organism-based; design: dose 6 mg/kg; conditions: in vivo
[9] = test system: Mus musculus; assay: Effect on cholesterol homeostasis in HC/HF diet-fed apolipoprotein E-deficient C57BL/6J mouse assessed as effect on MCP1 gene expression at 2 mg/kg/day for 4 weeks by quantitative RT-PCR; assay type: functional, organism-based; in short: as §2
[10] = test system: Mus musculus; assay: Effect on cholesterol homeostasis in HC/HF diet-fed apolipoprotein E-deficient C57BL/6J mouse assessed as effect on CD36 gene expression at 2 mg/kg/day for 4 weeks by quantitative RT-PCR; assay type: functional, organism-based; in short: as §2
[11] = test system: Mus musculus; assay: Toxicity in […] diet-fed apolipoprotein E-deficient C57BL/6J mouse assessed as increase in liver weight at 2 mg/kg/day for 4 weeks; assay type: organism-based; conditions: in vivo, 672 h; in short: as §2
[12] = molecular target: Peroxisome proliferator-activated receptor delta (Homo sapiens) (UniProt Q03181); assay: Binding affinity to human PPAR-delta after 1 hr by TR-FRET assay
[13] = test system: Mus musculus; assay: Effect on cholesterol homeostasis in HC/HF diet-fed apolipoprotein E-deficient C57BL/6J mouse assessed as effect on VCAM-1 gene expression at 2 mg/kg/day for 4 weeks by quantitative RT-PCR; assay type: functional, organism-based; in short: as §2
[14] = test system: Mus musculus; assay: Toxicity in apolipoprotein E-deficient C57BL/6J mouse assessed as weight loss at 5 mg/kg; assay type: organism-based; design: dose 5 mg/kg; conditions: in vivo
[15] = test system: Mus musculus; assay: Effect on cholesterol homeostasis in HC/HF diet-fed apolipoprotein E-deficient C57BL/6J mouse assessed as effect on ABCA1 gene expression at 2 mg/kg/day for 4 weeks by quantitative RT-PCR; assay type: functional, organism-based; in short: as §2
[16] = molecular target: T5, Peroxisome proliferator-activated receptor alpha (Mus musculus) (UniProt P23204); assay: Agonist activity at mouse PPAR-alpha expressed in african green monkey CV-1 cells after 24 hrs by luciferase reporter gene assay; assay type: functional, cell-based
T5 sequence (whole entry): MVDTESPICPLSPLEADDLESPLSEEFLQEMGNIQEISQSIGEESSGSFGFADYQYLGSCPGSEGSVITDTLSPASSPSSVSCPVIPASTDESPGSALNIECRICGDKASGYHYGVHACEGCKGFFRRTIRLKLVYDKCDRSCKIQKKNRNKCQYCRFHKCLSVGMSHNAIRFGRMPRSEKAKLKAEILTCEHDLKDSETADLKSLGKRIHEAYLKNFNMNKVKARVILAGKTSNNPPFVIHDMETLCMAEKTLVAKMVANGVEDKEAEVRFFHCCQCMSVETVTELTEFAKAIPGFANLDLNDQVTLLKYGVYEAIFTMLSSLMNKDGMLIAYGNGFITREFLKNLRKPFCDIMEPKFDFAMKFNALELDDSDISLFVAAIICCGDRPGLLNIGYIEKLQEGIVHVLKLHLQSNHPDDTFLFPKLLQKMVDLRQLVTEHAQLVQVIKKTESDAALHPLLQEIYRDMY

[17] = molecular target: T6, Peroxisome proliferator-activated receptor delta (Homo sapiens) (UniProt Q03181); assay: Binding affinity to human PPAR-delta after 1 hr by TR-FRET assay
T6 sequence (whole entry): T1 sequence (Q03181 whole entry)

[18] = test system: Mus musculus; assay: Effect on cholesterol homeostasis in HC/HF diet-fed apolipoprotein E-deficient C57BL/6J mouse assessed as effect on Il-10 gene expression at 2 mg/kg/day for 4 weeks by quantitative RT-PCR; assay type: functional, organism-based; in short: as §2
[19] = molecular target: T7, Peroxisome proliferator-activated receptor gamma (Mus musculus) (UniProt P37238); assay: Agonist activity at mouse PPAR-gammaexpressed in african green monkey CV-1 cells after 24 hrs by luciferase reporter gene assay; assay type: functional, cell-based
T7 sequence (whole entry): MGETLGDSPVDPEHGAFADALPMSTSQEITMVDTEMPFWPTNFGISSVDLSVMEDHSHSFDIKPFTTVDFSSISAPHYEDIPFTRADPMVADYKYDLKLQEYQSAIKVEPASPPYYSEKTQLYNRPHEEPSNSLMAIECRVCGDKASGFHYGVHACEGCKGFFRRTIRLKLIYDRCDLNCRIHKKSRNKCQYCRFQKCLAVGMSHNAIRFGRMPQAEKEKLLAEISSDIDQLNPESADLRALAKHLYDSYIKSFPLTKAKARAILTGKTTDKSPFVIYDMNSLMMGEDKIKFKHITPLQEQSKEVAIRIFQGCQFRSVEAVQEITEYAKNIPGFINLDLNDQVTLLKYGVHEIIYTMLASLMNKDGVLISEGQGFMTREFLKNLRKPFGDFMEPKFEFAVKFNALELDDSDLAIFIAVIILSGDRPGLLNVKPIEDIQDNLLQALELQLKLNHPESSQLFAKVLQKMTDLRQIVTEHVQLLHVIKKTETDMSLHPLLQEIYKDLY

[20] = test system: Mus musculus; assay: Toxicity in […] diet-fed apolipoprotein E-deficient C57BL/6J mouse assessed as weight loss at 2 mg/kg/day for 4 weeks; assay type: organism-based; conditions: in vivo, 672 h
In short: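 Eight-week-old Apoe-/- mice were kept on an HC/HF diet (1.25% cholesterol, 21% fat) for 14 weeks, with 2 mg/kg/day dosing (n = 7) or vehicle (n = 6) in the last 4 weeks. Body weight was recorded every week throughout the experimental period and compared between treated and control groups.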

[21] = test system: Mus musculus; assay: Antiatherogenic effect in apoE-deficient mouse assessed as increase in HDL-cholesterol level at 2 mg/kg/day for 4 weeks
[22] = test system: Mus musculus; assay: Toxicity in apolipoprotein E-deficient C57BL/6J mouse assessed as weight loss at 60 mg/kg; assay type: organism-based; design: dose 60 mg/kg; conditions: in vivo
[23] = test system: Mus musculus; assay: Toxicity in LDLR-deficient mouse assessed as increase in liver weight at 60 mg/kg; assay type: organism-based; design: dose 60 mg/kg; conditions: in vivo
[24] = test system: Mus musculus; assay: Antiatherogenic effect in HC/HF diet-fed apolipoprotein E-deficient C57BL/6J mouse assessed as increase in HDL-cholesterol at 2 mg/kg/day for 4 weeks; assay type: functional, organism-based; in short: as §2
[25] = Drug level in LDLR-deficient mouse serum at 60 mg/kg; assay type: ADME, organism-based; design: dose 60 mg/kg

Cc1cc([Se]Cc2sc(-c3ccc(C(F)(F)F)cc3)nc2C)ccc1OC(C)C(=O)O (stereo not drawn)
EC50 [1]: 11 nM | EC50 [2]: > 1000 nM | EC50 [3]: 120 nM

Cc1cc([Se]Cc2sc(-c3ccc(C(F)(F)F)c(F)c3)nc2C)ccc1OC(C)C(=O)O (stereo not drawn)
EC50 [1]: 8.5 nM | EC50 [2]: > 1000 nM | EC50 [3]: 39.4 nM

Cc1cc([Se]Cc2sc(-c3ccc(C(F)(F)F)cc3)nc2C)ccc1OCC(=O)O
Activity [4]: Active | EC50 [5]: 2.3 nM | Activity [6]: inactive | Activity [7]: 25% | Activity [8]: Toxic | Activity [9]: inactive | Activity [10]: inactive | Activity [11]: Non-toxic | Activity [12]: Active | Activity [13]: inactive | Activity [14]: Toxic | Activity [15]: inactive | Activity [16]: inactive | EC50 [1]: 0.9 nM | Activity [17]: Active | Activity [18]: inactive | EC50 [2]: > 1000 nM | Activity [19]: inactive | Activity [20]: Non-toxic | EC50 [3]: > 1000 nM | Activity [21]: Active | Activity [22]: Toxic

Cc1cc(SCc2sc(-c3ccc(C(F)(F)F)c(F)c3)nc2C)ccc1OCC(=O)O
Activity [16]: Active | Activity [23]: Toxic | Activity [19]: Active | Activity [24]: Active | Cmax [25]: 21 µM
